CAL PDZ FP-1 = untagged CAL PDZ binding inhibitors, primary screen, biochemical, fluorescence polarization, HTS; inhibition, % at 24.9 µM; 300,000 compounds, 0.92% hits; AID 602252, 2012; purified CAL PDZ, TMR-peptide fluorescence polarization, 1 h;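 active means mean inhibition of at least 30% with at least half of replicates also reaching 30%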;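 further: 0% = DMSO neutral control and 100% = excess unlabeled competitor peptide PRC23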
ARNT TACC3 PPI = disruptors of ARNT/TACC3 protein interaction, primary screen, biochemical, AlphaScreen, single concentration; AlphaScreen His-ARNT PAS-B/GST-TACC3 binding, luminescence; TACC3 fragment carries E629A point mutation; 390,000 compounds, 0.66% hits; Transforming acidic coiled-coil-containing protein 3 (Homo sapiens), Q9Y6A5; inhibition, % at 9.99 µM; AID 623870, 2012;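 active means mean inhibition of replicates at least 50% and at least half of replicates each reaching 50%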;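 further: 0% = complete ARNT plus TACC3 wells and 100% = ARNT alone without TACC3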
miR-122 sensor = miR-122 Renilla sensor signal increase in Huh7, primary screen, miR-122 inhibitor project, cell-based, single point, plate reader; 340,000 compounds, 0.3% hits; Huh7 miR-122 Renilla luciferase sensor, 48 h; neutral wells = 0, positive control = 100; activation (reporter increase), % at 12.5 µM;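 active means mean replicate activation score at least 90 and every replicate individually at or above 90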;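 further: higher luciferase means less miR-122 activity so hits act as miR-122 inhibitors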
SR-BI DiI-HDL act = activators of SR-BI mediated DiI-HDL uptake, primary screen, ldlA[mSR-BI] CHO cells, DiI fluorescence; activation, % at 12.5 µM; AID 504775, 2011; 320,000 compounds, 0.096% hits; 3 h; 100 = double the neutral-control signal;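 active means mean replicate activation of at least 60% and every replicate at or above 60%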;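 further: 0% = median plate neutral-control signal and 100% = twice that signal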
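Material: SR-BI-overexpressing, LDLR-lacking CHO cells; schedule: compound exposure 3 h, 37 °C; reagent: DiI-labelled HDL at 10 µg/mL final; technique: bottom-read fluorescence, 550/595 nm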
CAL PDZ FP-2 = CAL PDZ peptide-binding inhibitors, primary screen, biochemical, fluorescence polarization, Cer-tagged CAL PDZ, HTS. Golgi-associated PDZ and coiled-coil motif-containing protein (Homo sapiens), Q9HD26. purified CAL PDZ, TMR-peptide fluorescence polarization, 1 h. inhibition, % at 20 µM. 330,000 compounds, 0.02% hits. AID 504414, 2011;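 active means highest replicate inhibition of at least 40%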;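 further: plate controls were DMSO neutral control wells for no effect and unlabeled competitor peptide control wells for full effect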
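Read-out basis: mP drop reported as inhibition | Assay system: Tagged CAL PDZ protein CerCALP, purified | Benchmarks: Unlabelled peptide for full inhibition, DMSO wells as neutral | Schedule: 1 h incubation at room temperature before polarization reading | Buffer or medium: Sodium phosphate/NaCl buffer pH 7.4 with TCEP, IgG, Thesit | Doses: Single point, 20 µM | Measured by: Fluorescence polarization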
SR-BI DiI inh = inhibitors of SR-BI mediated HDL lipid uptake, primary screen, ldlA[mSR-BI] cells, fluorescence, single point. ldlA[mSR-BI] CHO cells, DiI-HDL uptake fluorescence, 3 h. inhibition, % at 12.5 µM. 320,000 compounds, 0.96% hits;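 active means mean replicate inhibition of at least 70% and a set share of replicates each scoring 70 or more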;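 further: 0% = median of neutral control wells and 100% = median of positive control wells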
Target sequence (Q61009 whole entry, looked up): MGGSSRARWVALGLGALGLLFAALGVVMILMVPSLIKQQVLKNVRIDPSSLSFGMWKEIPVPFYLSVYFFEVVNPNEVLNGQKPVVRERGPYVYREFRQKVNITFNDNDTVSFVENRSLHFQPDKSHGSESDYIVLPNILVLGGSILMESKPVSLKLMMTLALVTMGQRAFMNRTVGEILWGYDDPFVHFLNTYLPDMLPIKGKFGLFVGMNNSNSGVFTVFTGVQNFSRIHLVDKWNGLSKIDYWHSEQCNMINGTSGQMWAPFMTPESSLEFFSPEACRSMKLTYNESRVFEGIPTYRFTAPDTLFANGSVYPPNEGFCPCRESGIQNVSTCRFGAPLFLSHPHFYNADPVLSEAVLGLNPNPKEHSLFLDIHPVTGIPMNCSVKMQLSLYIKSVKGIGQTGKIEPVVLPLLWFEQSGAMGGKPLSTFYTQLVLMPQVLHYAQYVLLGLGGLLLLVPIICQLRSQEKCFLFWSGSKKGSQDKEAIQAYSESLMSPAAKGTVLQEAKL
* = called active by the depositor; [ ] = remark or other dose. A selection: hits, their analogues and other compounds. The true share with any hit is near 2.1%.

COc1ccccc1C(=O)NCCC(=O)NC1CCCCCC1 was read as ARNT TACC3 PPI 6.3, miR-122 sensor -6.8, SR-BI DiI-HDL act -12.0, CAL PDZ FP-2 -0.4 and SR-BI DiI inh 12.0.
`CO[C@H]1CN(C)C(=O)c2cc(NC(=O)C3CCC3)ccc2OC[C@H](C)N(CC2CCCCC2)C[C@H]1C` gave ARNT TACC3 PPI -3.3.
For O=C(CCc1ccc(S(=O)(=O)NC2CCCCC2)cc1)N(Cc1ccccc1)Cc1ccccc1 the results were CAL PDZ FP-1 2.6, ARNT TACC3 PPI -2.8, miR-122 sensor 99.3*, SR-BI DiI-HDL act -21.8, CAL PDZ FP-2 -0.8 and SR-BI DiI inh 21.8.
Screening COc1ccc(-c2nc(-c3cccc(C)c3)no2)cc1OC returned ARNT TACC3 PPI -11.1, SR-BI DiI-HDL act -11.7, CAL PDZ FP-2 -0.6 and SR-BI DiI inh 11.7.
Screening C[C@@H]1CN([C@H](C)CO)C(=O)c2cc(NC(=O)Nc3ccc4c(c3)OCO4)ccc2O[C@@H](C)CCCCO[C@@H]1CN(C)S(=O)(=O)c1cn(C)cn1 returned ARNT TACC3 PPI 0.9 and miR-122 sensor 11.4[16.7 µM].
Screening COc1ccc(C(=O)N/C(=C\c2ccco2)C(=O)NCCCn2ccnc2)cc1 returned ARNT TACC3 PPI 18.8, miR-122 sensor 7.1, SR-BI DiI-HDL act -7.4, CAL PDZ FP-2 -0.1 and SR-BI DiI inh 7.4.
Screening Cc1ccc(S(=O)(=O)Nc2cccc3ncccc23)s1 returned CAL PDZ FP-1 -9.9, ARNT TACC3 PPI 70.1*, miR-122 sensor 69.4, SR-BI DiI-HDL act 0.0 and SR-BI DiI inh 0.0.
Screening CC(C)(CNC(=O)c1cc2ccccc2o1)N1CCOCC1 returned CAL PDZ FP-1 67.2*, ARNT TACC3 PPI -2.8, miR-122 sensor -2.2, SR-BI DiI-HDL act 4.7, CAL PDZ FP-2 -0.3 and SR-BI DiI inh -4.7.
Screening Cn1cc(CN2CCCC(CO)(Cc3cccc(Cl)c3)C2)cn1 (stereo not drawn) returned CAL PDZ FP-1 -5.2, ARNT TACC3 PPI 0.5, miR-122 sensor -2.6, SR-BI DiI-HDL act 11.1, CAL PDZ FP-2 -1.6 and SR-BI DiI inh -11.1.
Cn1cc(C(=O)c2ccc(Cl)cc2Cl)cc1C(=O)N/N=C(\N)COc1ccc(Cl)cc1Cl was read as CAL PDZ FP-1 3.1, ARNT TACC3 PPI -4.4, miR-122 sensor -1.8, SR-BI DiI-HDL act -83.5, CAL PDZ FP-2 -0.4 and SR-BI DiI inh 83.5*.
`CN(C)CCCN1C(=O)c2cccc3cccc(c23)C1=O` gave CAL PDZ FP-1 -0.3, ARNT TACC3 PPI -2.6, SR-BI DiI-HDL act 8.4, CAL PDZ FP-2 0.3 and SR-BI DiI inh -8.4.
CC(C)[C@H](NC(=O)c1ccco1)C(=O)OCC(=O)Nc1cccc(F)c1 was read as CAL PDZ FP-1 68.8*, ARNT TACC3 PPI -3.3, SR-BI DiI-HDL act 1.1, CAL PDZ FP-2 -1.1 and SR-BI DiI inh -1.1.
For Cc1cccc(S(=O)(=O)N2CC[C@@H]3[C@H]2c2cc(C#Cc4cccnc4)ccc2N[C@@H]3CO)c1 the results were ARNT TACC3 PPI -1.5 and miR-122 sensor 6.6[16.7 µM].
Cc1cc(NC(=O)COC(=O)c2cc([N+](=O)[O-])ccc2N2CCOCC2)ccc1Br was read as CAL PDZ FP-1 -0.6, ARNT TACC3 PPI -10.2, SR-BI DiI-HDL act -71.3, CAL PDZ FP-2 -3.8 and SR-BI DiI inh 71.3*.
For COC(=O)C[C@@H]1CC[C@@H]2[C@@H](COc3ccc(NC(=O)c4ccc(F)c(F)c4)cc3C(=O)N2C)O1 the results were ARNT TACC3 PPI -4.6 and miR-122 sensor -8.3[16.7 µM].
Cc1nn(-c2ccccc2)c(C)c1/C=N/n1cnnc1 was read as ARNT TACC3 PPI -10.6, SR-BI DiI-HDL act 30.3, CAL PDZ FP-2 0.1 and SR-BI DiI inh -30.3.
For Cc1cc(/C=N/NC(=O)c2cccc(F)c2)c(C)n1-c1ccccc1 the results were CAL PDZ FP-1 -1.5, ARNT TACC3 PPI -2.3, SR-BI DiI-HDL act -73.0, CAL PDZ FP-2 -4.0 and SR-BI DiI inh 73.0*.
For Cc1c(-c2nc(-c3ccncc3)no2)cccc1[N+](=O)[O-] the results were CAL PDZ FP-1 68.9*, ARNT TACC3 PPI -6.8, SR-BI DiI-HDL act 17.8, CAL PDZ FP-2 -1.2 and SR-BI DiI inh -17.8.
Screening CCOc1ccc(C(=O)Nc2cccc(NC(=O)c3cccs3)c2)cc1[N+](=O)[O-] returned CAL PDZ FP-1 -5.5, ARNT TACC3 PPI -13.8, miR-122 sensor -4.0, SR-BI DiI-HDL act -43.3, CAL PDZ FP-2 -3.5 and SR-BI DiI inh 43.3.
COc1ccccc1NC(=S)NCC1CCCCC1 was read as CAL PDZ FP-1 1.1, ARNT TACC3 PPI 6.6, miR-122 sensor 181.6*, SR-BI DiI-HDL act -50.1, CAL PDZ FP-2 -0.5 and SR-BI DiI inh 50.1.
For O=C(C[C@H]1CC[C@H]2[C@@H](COC[C@H](O)CN2S(=O)(=O)c2ccccc2)O1)NCc1ccc2c(c1)OCO2 the results were ARNT TACC3 PPI 7.0 and miR-122 sensor -2.4[16.7 µM].
CCN(c1ccccc1)S(=O)(=O)c1ccc(C(=O)N2CCN(c3ccccc3)CC2)cc1 was read as CAL PDZ FP-1 85.2*, ARNT TACC3 PPI -1.2, miR-122 sensor -11.1, SR-BI DiI-HDL act -29.2, CAL PDZ FP-2 -0.2 and SR-BI DiI inh 29.2.
C[C@H](CO)N1C[C@H](C)[C@@H](CN(C)Cc2ccncc2)Oc2cc(-c3ccccc3F)ccc2S1(=O)=O was read as ARNT TACC3 PPI 5.1 and miR-122 sensor 16.5[16.7 µM].
`C[C@@H]1CN([C@H](C)CO)C(=O)c2cc(C3=CCCC3)cnc2O[C@@H]1CN(C)Cc1ccccn1` gave ARNT TACC3 PPI -1.3 and miR-122 sensor 2.6[16.7 µM].
Screening Cc1ccc(OCC(=O)Nc2nc(-c3ccccn3)cs2)c(C)c1 returned CAL PDZ FP-1 -4.8, ARNT TACC3 PPI 11.4, miR-122 sensor 6.2, SR-BI DiI-HDL act -3.4, CAL PDZ FP-2 -2.0 and SR-BI DiI inh 3.4.
Cc1ccc(OCCn2cc(/C=C(\C#N)C(=O)NCC3CCCO3)c3ccccc32)cc1C (stereo not drawn) was read as CAL PDZ FP-1 -3.1, ARNT TACC3 PPI 7.2, miR-122 sensor 1.4, SR-BI DiI-HDL act -75.6, CAL PDZ FP-2 -1.0 and SR-BI DiI inh 75.6*.
Screening Cc1nn2c(-c3ccc(S(=O)(=O)N4CCN(CCO)CC4)o3)nnc2c2ccccc12 returned CAL PDZ FP-1 -2.9, ARNT TACC3 PPI 43.3, miR-122 sensor -7.2, SR-BI DiI-HDL act 16.4, CAL PDZ FP-2 -0.7 and SR-BI DiI inh -16.4.
C=CCCC(=O)Nc1nc(C)c(-c2csc(Nc3ccccc3OC)n2)s1 was read as CAL PDZ FP-1 -4.4, ARNT TACC3 PPI 1.1, miR-122 sensor -2.6, SR-BI DiI-HDL act -70.7, CAL PDZ FP-2 -0.7 and SR-BI DiI inh 70.7*.

High-throughput results deposited in PubChem by Broad Institute.
